Active and inactive are the calls of the source. No cut-off for these calls is given here.
Each compound was assayed on West Nile virus (assay: Inhibition of West Nile virus NS2B-NS3 protease expressed in Escherichia coli BL 21 (DE3) using Abz-Gly-Leu-Lys-Arg-Gly-Gly-3-(NO2)Tyr as substrate at 50 uM after 15 mins).

Row | Compound | inhibition
1 | N=C(N)NCCC[C@H](NC(=O)c1ccc(/C=C2\SC(=O)N(Cc3ccccc3)C2=O)cc1)C(=O)N[C@@H](CCCCN)C(N)=O | 76.2%
2 | CCCC[C@H](NC(=O)c1ccc(/C=C2\SC(=O)N(Cc3ccccc3)C2=O)cc1)C(=O)N[C@@H](CCCCN)C(=O)N[C@@H](CCCNC(=N)N)C(N)=O | 60.3%
3 | CCCC[C@H](NC(=O)[C@H](CCCCN)NC(=O)[C@H](CCCNC(=N)N)NC(=O)c1ccc(/C=C2\SC(=S)N(c3ccc(C)cc3)C2=O)cc1)C(N)=O | 50.9%
4 | CCCC[C@H](NC(=O)[C@H](CCCCN)NC(=O)[C@H](CCCNC(=N)N)NC(=O)c1ccc(/C=C2\SC(=S)N(CC3CCCO3)C2=O)cc1)C(N)=O (some centres undefined) | 53.4%
5 | CCCC[C@H](NC(=O)[C@H](CCCCN)NC(=O)[C@H](CCCNC(=N)N)NC(=O)c1ccc(/C=C2\SC(=S)N(C3CC3)C2=O)cc1)C(N)=O | 46.4%
6 | C=CCN1C(=O)S/C(=C\c2ccc(C(=O)N[C@@H](CCCNC(=N)N)C(=O)N[C@@H](CCCCN)C(=O)N[C@@H](CCCC)C(N)=O)cc2)C1=O | 33.2%
7 | CCCC[C@H](NC(=O)[C@H](CCCCN)NC(=O)[C@H](CCCCN)NC(=O)c1ccc(/C=C2\SC(=O)N(Cc3ccccc3)C2=O)cc1)C(N)=O | 36.9%
8 | CCCC[C@H](NC(=O)[C@H](CCCCN)NC(=O)[C@H](CCCNC(=N)N)NC(=O)c1ccc(/C=C2\SC(=S)N(CC)C2=O)cc1)C(N)=O | 45.4%
9 | CCCC[C@H](NC(=O)[C@H](CCCCN)NC(=O)[C@H](CCCNC(=N)N)NC(=O)c1ccc(/C=C2\NC(=S)N(c3ccccc3)C2=O)cc1)C(N)=O | 44.1%
10 | CCCC[C@H](NC(=O)[C@H](CCCC)NC(=O)[C@H](CCCNC(=N)N)NC(=O)c1ccc(/C=C2\SC(=O)N(Cc3ccccc3)C2=O)cc1)C(N)=O | 88.3%
11 | CCCC[C@H](NC(=O)[C@H](CCCCN)NC(=O)[C@H](CCCNC(=N)N)NC(=O)CN1C(=O)/C(=C/c2ccc(OC)c(OC)c2)SC1=S)C(N)=O | 30.2%
12 | CCCC[C@H](NC(=O)[C@H](CCCCN)NC(=O)[C@H](CCCNC(=N)N)NC(=O)c1ccc(/C=C2\SC(=S)N(C(C)C)C2=O)cc1)C(N)=O | 63.7%
13 | CCCC[C@H](NC(=O)[C@H](CCCCN)NC(=O)[C@H](CCCNC(=N)N)NC(=O)c1ccc(/C=C2\SC(=S)N(c3ccc(F)cc3)C2=O)cc1)C(N)=O | 35.5%
14 | N=C(N)NCCC[C@H](NC(=O)c1ccc(/C=C2\SC(=O)N(Cc3ccccc3)C2=O)cc1)C(N)=O | 16.9%
15 | CCCC[C@H](NC(=O)[C@H](CCCCN)NC(=O)[C@H](CCCNC(=N)N)NC(=O)c1ccc(/C=C2\NC(=S)N(Cc3ccccc3)C2=O)cc1)C(N)=O | 29.2%
16 | CCCC[C@H](NC(=O)[C@H](CCCCN)NC(=O)[C@H](CCCNC(=N)N)NC(=O)c1ccc(/C=C2\SC(=O)N(CCC)C2=O)cc1)C(N)=O | 33.6%
17 | CCCC[C@H](NC(=O)[C@H](CCCCN)NC(=O)[C@H](CCCNC(=N)N)NC(=O)c1ccc(/C=C2\SC(=S)N(CCOC(C)=O)C2=O)cc1)C(N)=O | 22.4%
18 | CCCC[C@H](NC(=O)[C@H](CCCNC(=N)N)NC(=O)[C@H](CCCCN)NC(=O)c1ccc(/C=C2\SC(=O)N(Cc3ccccc3)C2=O)cc1)C(N)=O | 60.9%

Each compound was assayed on Dengue virus (assay: Inhibition of Dengue virus NS2B-NS3 protease expressed in Escherichia coli BL 21 (DE3) using Abz-Nle-Lys-Arg-Arg-Ser-3-(NO2)Tyr as substrate at 50 uM after 15 mins).

Row | Compound | inhibition
19 | N=C(N)NCCC[C@H](NC(=O)c1ccc(/C=C2\SC(=O)N(Cc3ccccc3)C2=O)cc1)C(=O)N[C@@H](CCCCN)C(N)=O | 83.1%
20 | CCCC[C@H](NC(=O)c1ccc(/C=C2\SC(=O)N(Cc3ccccc3)C2=O)cc1)C(=O)N[C@@H](CCCCN)C(=O)N[C@@H](CCCNC(=N)N)C(N)=O | 66.8%
21 | CCCC[C@H](NC(=O)[C@H](CCCCN)NC(=O)[C@H](CCCNC(=N)N)NC(=O)c1ccc(/C=C2\SC(=S)N(c3ccc(C)cc3)C2=O)cc1)C(N)=O | 95%
22 | CCCC[C@H](NC(=O)[C@H](CCCCN)NC(=O)[C@H](CCCNC(=N)N)NC(=O)c1ccc(/C=C2\SC(=S)N(CC3CCCO3)C2=O)cc1)C(N)=O (some centres undefined) | 93.3%
23 | CCCC[C@H](NC(=O)[C@H](CCCCN)NC(=O)[C@H](CCCNC(=N)N)NC(=O)c1ccc(/C=C2\SC(=S)N(C3CC3)C2=O)cc1)C(N)=O | 94.6%
24 | C=CCN1C(=O)S/C(=C\c2ccc(C(=O)N[C@@H](CCCNC(=N)N)C(=O)N[C@@H](CCCCN)C(=O)N[C@@H](CCCC)C(N)=O)cc2)C1=O | 93.2%
25 | CCCC[C@H](NC(=O)[C@H](CCCCN)NC(=O)[C@H](CCCCN)NC(=O)c1ccc(/C=C2\SC(=O)N(Cc3ccccc3)C2=O)cc1)C(N)=O | 83%
26 | CCCC[C@H](NC(=O)[C@H](CCCCN)NC(=O)[C@H](CCCNC(=N)N)NC(=O)c1ccc(/C=C2\SC(=S)N(CC)C2=O)cc1)C(N)=O | 93.4%
27 | CCCC[C@H](NC(=O)[C@H](CCCCN)NC(=O)[C@H](CCCNC(=N)N)NC(=O)c1ccc(/C=C2\NC(=S)N(c3ccccc3)C2=O)cc1)C(N)=O | 85.2%
28 | CCCC[C@H](NC(=O)[C@H](CCCC)NC(=O)[C@H](CCCNC(=N)N)NC(=O)c1ccc(/C=C2\SC(=O)N(Cc3ccccc3)C2=O)cc1)C(N)=O | 81.4%
29 | CCCC[C@H](NC(=O)[C@H](CCCCN)NC(=O)[C@H](CCCNC(=N)N)NC(=O)CN1C(=O)/C(=C/c2ccc(OC)c(OC)c2)SC1=S)C(N)=O | 46.5%
30 | CCCC[C@H](NC(=O)[C@H](CCCCN)NC(=O)[C@H](CCCNC(=N)N)NC(=O)c1ccc(/C=C2\SC(=S)N(C(C)C)C2=O)cc1)C(N)=O | 94.4%
31 | CCCC[C@H](NC(=O)[C@H](CCCCN)NC(=O)[C@H](CCCNC(=N)N)NC(=O)c1ccc(/C=C2\SC(=S)N(c3ccc(F)cc3)C2=O)cc1)C(N)=O | 89.7%
32 | N=C(N)NCCC[C@H](NC(=O)c1ccc(/C=C2\SC(=O)N(Cc3ccccc3)C2=O)cc1)C(N)=O | 32.4%
33 | CCCC[C@H](NC(=O)[C@H](CCCCN)NC(=O)[C@H](CCCNC(=N)N)NC(=O)c1ccc(/C=C2\NC(=S)N(Cc3ccccc3)C2=O)cc1)C(N)=O | 83.5%
34 | CCCC[C@H](NC(=O)[C@H](CCCCN)NC(=O)[C@H](CCCNC(=N)N)NC(=O)c1ccc(/C=C2\SC(=O)N(CCC)C2=O)cc1)C(N)=O | 94.5%
35 | CCCC[C@H](NC(=O)[C@H](CCCCN)NC(=O)[C@H](CCCNC(=N)N)NC(=O)c1ccc(/C=C2\SC(=S)N(CCOC(C)=O)C2=O)cc1)C(N)=O | 89.3%
36 | CCCC[C@H](NC(=O)[C@H](CCCNC(=N)N)NC(=O)[C@H](CCCCN)NC(=O)c1ccc(/C=C2\SC(=O)N(Cc3ccccc3)C2=O)cc1)C(N)=O | 72.1%

The compounds below were run against Prothrombin (Homo sapiens) (UniProt P00734) (assay: Inhibition of thrombin (unknown origin) using Boc-Val-Pro-Arg-AMC as substrate at 25 uM after 10 mins by continuous fluorimetric assay).
Outline: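 Thrombin (10 nM) preincubated 15 min with inhibitor (25 μM final) in 50 mM Tris-HCl pH 7.5, 150 mM NaCl, 0.05% Tween 20. Boc-Val-Pro-Arg-AMC then added to 50 μM (Km 16 μM). Fluorescence (ex 355 nm, em 460 nm) followed for 10 min as slope. Triplicate; percent inhibition versus no-inhibitor control.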

Row | Compound | inhibition
37 | N=C(N)NCCC[C@H](NC(=O)c1ccc(/C=C2\SC(=O)N(Cc3ccccc3)C2=O)cc1)C(=O)N[C@@H](CCCCN)C(N)=O | inactive
38 | CCCC[C@H](NC(=O)c1ccc(/C=C2\SC(=O)N(Cc3ccccc3)C2=O)cc1)C(=O)N[C@@H](CCCCN)C(=O)N[C@@H](CCCNC(=N)N)C(N)=O | 6.3%
39 | CCCC[C@H](NC(=O)[C@H](CCCCN)NC(=O)[C@H](CCCNC(=N)N)NC(=O)c1ccc(/C=C2\SC(=S)N(c3ccc(C)cc3)C2=O)cc1)C(N)=O | 10.2%
40 | CCCC[C@H](NC(=O)[C@H](CCCCN)NC(=O)[C@H](CCCNC(=N)N)NC(=O)c1ccc(/C=C2\SC(=S)N(CC3CCCO3)C2=O)cc1)C(N)=O (some centres undefined) | 13.3%
41 | CCCC[C@H](NC(=O)[C@H](CCCCN)NC(=O)[C@H](CCCNC(=N)N)NC(=O)c1ccc(/C=C2\SC(=S)N(C3CC3)C2=O)cc1)C(N)=O | 6.3%
42 | C=CCN1C(=O)S/C(=C\c2ccc(C(=O)N[C@@H](CCCNC(=N)N)C(=O)N[C@@H](CCCCN)C(=O)N[C@@H](CCCC)C(N)=O)cc2)C1=O | 12.5%
43 | CCCC[C@H](NC(=O)[C@H](CCCCN)NC(=O)[C@H](CCCCN)NC(=O)c1ccc(/C=C2\SC(=O)N(Cc3ccccc3)C2=O)cc1)C(N)=O | 16.7%
44 | CCCC[C@H](NC(=O)[C@H](CCCCN)NC(=O)[C@H](CCCNC(=N)N)NC(=O)c1ccc(/C=C2\SC(=S)N(CC)C2=O)cc1)C(N)=O | 13.6%
45 | CCCC[C@H](NC(=O)[C@H](CCCCN)NC(=O)[C@H](CCCNC(=N)N)NC(=O)c1ccc(/C=C2\NC(=S)N(c3ccccc3)C2=O)cc1)C(N)=O | 18%
46 | CCCC[C@H](NC(=O)[C@H](CCCC)NC(=O)[C@H](CCCNC(=N)N)NC(=O)c1ccc(/C=C2\SC(=O)N(Cc3ccccc3)C2=O)cc1)C(N)=O | 8.3%
47 | CCCC[C@H](NC(=O)[C@H](CCCCN)NC(=O)[C@H](CCCNC(=N)N)NC(=O)CN1C(=O)/C(=C/c2ccc(OC)c(OC)c2)SC1=S)C(N)=O | 13.8%
48 | CCCC[C@H](NC(=O)[C@H](CCCCN)NC(=O)[C@H](CCCNC(=N)N)NC(=O)c1ccc(/C=C2\SC(=S)N(C(C)C)C2=O)cc1)C(N)=O | 12%
49 | CCCC[C@H](NC(=O)[C@H](CCCCN)NC(=O)[C@H](CCCNC(=N)N)NC(=O)c1ccc(/C=C2\SC(=S)N(c3ccc(F)cc3)C2=O)cc1)C(N)=O | 6.5%
50 | N=C(N)NCCC[C@H](NC(=O)c1ccc(/C=C2\SC(=O)N(Cc3ccccc3)C2=O)cc1)C(N)=O | 13.2%
51 | CCCC[C@H](NC(=O)[C@H](CCCCN)NC(=O)[C@H](CCCNC(=N)N)NC(=O)c1ccc(/C=C2\NC(=S)N(Cc3ccccc3)C2=O)cc1)C(N)=O | 11.4%
52 | CCCC[C@H](NC(=O)[C@H](CCCCN)NC(=O)[C@H](CCCNC(=N)N)NC(=O)c1ccc(/C=C2\SC(=O)N(CCC)C2=O)cc1)C(N)=O | inactive
53 | CCCC[C@H](NC(=O)[C@H](CCCCN)NC(=O)[C@H](CCCNC(=N)N)NC(=O)c1ccc(/C=C2\SC(=S)N(CCOC(C)=O)C2=O)cc1)C(N)=O | 22.8%
54 | CCCC[C@H](NC(=O)[C@H](CCCNC(=N)N)NC(=O)[C@H](CCCCN)NC(=O)c1ccc(/C=C2\SC(=O)N(Cc3ccccc3)C2=O)cc1)C(N)=O | 10.2%

— ChEMBL document CHEMBL2440094, “Thiazolidinone-peptide hybrids as dengue virus protease inhibitors with antiviral activity in cell culture” (J Med Chem, 2013)
